The values that follow come from ChEMBL document CHEMBL5038571, “Design and Synthesis of EZH2-Based PROTACs to Degrade the PRC2 Complex for Targeting the Noncatalytic Activity of EZH2” (J Med Chem, 2021).

One assay has as its system Pfeiffer. As to the kind of experiment: Upregulation of TXINP mRNA expression in human Pfeiffer cells at 1 uM incubated for 48 hrs by qRT-PCR analysis. The assay is classed as functional, cell-based. The method in brief: (§1)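 WSU-DLCL-2 or Pfeiffer cells treated 48 h. Trizol RNA extraction, reverse transcription, SYBR qPCR (95 °C 30 s; 40 cycles of 95 °C 6 s, 60 °C 20 s). mRNA normalized to DMSO-treated cells; mean ± SD of three independent experiments, t-test.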

For assay [1], the target named is T1, Protein cereblon/Histone-lysine N-methyltransferase EZH2 (Homo sapiens) (UniProt Q15910+Q96SW2). As to the kind of experiment: PROTAC activity at CRBN E3 ligase/EZH2 in PRC2 complex in human WSUDLCL2 cells assessed as downregulation of EZH2 expression at 1 uM pretreated with EED226 for 4 hrs followed by compound addition and measured after 48 hrs by Western blot analysis. The format is cell-based. The gist of the method:
(§2)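 WSU-DLCL-2 cells pretreated 4 h with the named inhibitor, then compound added and incubated a further 48 h. EZH2, SUZ12, EED and RbAp48 measured by western blot (nitrocellulose transfer, skim-milk block, primary antibody overnight at 4 °C, chemiluminescent detection).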
For orientation: In western blotting, separated proteins are transferred to a membrane and probed.

Assay [2] concerns the target T1, Protein cereblon/Histone-lysine N-methyltransferase EZH2 (Homo sapiens). Kind of assay: PROTAC activity at CRBN E3 ligase/EZH2 in PRC2 complex in human WSUDLCL2 cells assessed as induction of EED degradation at 1 uM measured up to 2 hrs by Western blot analysis. The assay is classed as cell-based. The conditions noted are these: time hrs <=2.
The target is the same in assay [3]. As to the kind of experiment: PROTAC activity at CRBN E3 ligase/EZH2 in PRC2 complex in human WSUDLCL2 cells assessed as reduction in H3K27me3 level at 10 uM incubated for 48 hrs by Western blot analysis. The assay is classed as cell-based.
The target is the same in assay [4]. Kind of assay: PROTAC activity at CRBN E3 ligase/EZH2 in PRC2 complex in human WSUDLCL2 cells assessed as induction of EZH2 degradation by measuring reduction in EZH2 protein level at 1 uM measured up to 2 hrs by Western blot analysis. The assay is classed as cell-based. The conditions noted are these: time hrs <=2.
Assay [5] has the same target. As to the kind of experiment: PROTAC activity at CRBN E3 ligase/EZH2 in PRC2 complex in human WSUDLCL2 cells assessed as effect on SUZ12 mRNA expression at 1 uM incubated for 48 hrs by RT-qPCR analysis. The format is cell-based. The gist of the method: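 WSU-DLCL-2 cells treated 48 h with 1 μM compound. Total RNA extracted with Trizol and reverse-transcribed. SYBR qPCR run as 95 °C 30 s, then 40 cycles of 95 °C 6 s and 60 °C 20 s. PRC2 subunit mRNA normalized to the DMSO-treated group; mean SD, t-test.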

Assay [6] has the same target. Kind of assay: PROTAC activity at CRBN E3 ligase/EZH2 in PRC2 complex in human WSUDLCL2 cells assessed as induction of EZH2 degradation incubated for 48 hrs by Western blot analysis. The conditions noted are these: dose 1-10 µM. The format is cell-based. The method in brief:
(§3)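 WSU-DLCL-2 cells treated 48 h (1 μM for the single-concentration screen), lysed; SDS-PAGE, nitrocellulose transfer, 5% milk block, primary antibody 4 °C overnight, chemiluminescence. Bands quantified by densitometry, normalized to GAPDH, expressed relative to DMSO-treated cells; mean ± SD of three independent experiments, t-test.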

For assay [7], the system named is A549. As to the kind of experiment: Downregulation of […] mRNA expression in human A549 cells at 10 uM incubated for 48 hrs by qRT-PCR analysis. The assay is classed as functional, cell-based. The gist of the method: (§4)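 Cells treated 48 h. Total RNA extracted with Trizol, reverse-transcribed, and SYBR RT-qPCR run: 95 °C 30 s, then 40 cycles of 95 °C 6 s and 60 °C 20 s. mRNA normalized to the DMSO-treated group. Mean SD of three independent experiments, t-test versus DMSO.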
(In qPCR the cycle at which signal appears reflects the starting amount.)

For the next assay, the system named is MDA-MB-468. Kind of assay: Downregulation of ARL6IP mRNA expression in human MDA-MB-468 cells at 10 uM incubated for 48 hrs by qRT-PCR analysis. The assay is classed as functional, cell-based. The gist of the method:
as §4

Assay [8] concerns the target T1, Protein cereblon/Histone-lysine N-methyltransferase EZH2 (Homo sapiens). Kind of assay: PROTAC activity at CRBN E3 ligase/EZH2 in PRC2 complex in human DU-145 cells assessed as induction of EED degradation by measuring reduction in EED protein level at 1 uM incubated for 48 hrs by Western blot analysis. The format is cell-based. The method in brief:
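Cancer cell lines exposed to 1 μM compound for 48 h. Lysates immunoblotted (SDS-PAGE, nitrocellulose, 5% milk block, primary antibody overnight at 4 °C) for EZH2, SUZ12, EED, RbAp48 and H3K27me3. Bands quantified by densitometry and normalized to GAPDH.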

Assay [9] shares this target. As to the kind of experiment: PROTAC activity at CRBN E3 ligase/EZH2 in PRC2 complex in human WSUDLCL2 cells assessed as induction of EED degradation incubated for 48 hrs by Western blot analysis. The assay is classed as cell-based. The settings on record: dose 1-10 µM.
Another assay relates to NCI-H1299. Kind of assay: Downregulation of CHEK1 mRNA expression in human NCI-H1299 cells at 10 uM incubated for 48 hrs by qRT-PCR analysis. The assay is classed as functional, cell-based. The gist of the method:
as §4

The target of assay [10] is T1, Protein cereblon/Histone-lysine N-methyltransferase EZH2 (Homo sapiens). As to the kind of experiment: PROTAC activity at CRBN E3 ligase/EZH2 in PRC2 complex in human WSUDLCL2 cells assessed as induction of SUZ12 degradation at 1 uM incubated for 48 hrs by Western blot analysis relative to control. The format is cell-based. The gist of the method: as §3
The subject of assay [11] is WSUDLCL2. Kind of assay: Inhibition of PRC2 in human WSUDLCL2 cells assessed as suppression H3K27 dimethylation incubated for 48 hrs by Western blot analysis. The format is cell-based. The method in brief:
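Lysates run on SDS-PAGE and transferred to nitrocellulose. Membranes blocked with 5% skim milk for 2 h, primary antibody applied overnight at 4 °C, then secondary antibody and chemiluminescent detection of histone H3 methylation marks.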

Assay [12] concerns the target T1, Protein cereblon/Histone-lysine N-methyltransferase EZH2 (Homo sapiens). As to the kind of experiment: PROTAC activity at CRBN E3 ligase/EZH2 in PRC2 complex in human WSUDLCL2 cells assessed as downregulation of SUZ12 expression at 1 uM pretreated with MLN4924 for 4 hrs followed by compound addition and measured after 48 hrs by Western blot analysis. The assay is classed as cell-based. The method in brief:
as §2

Assay [13] has as its target Histone-lysine N-methyltransferase EZH2 (Homo sapiens, UniProt Q15910). The format is cell-based, Sf9.
Assay [14] has as its system WSUDLCL2. As to the kind of experiment: Upregulation of ADRB2 mRNA expression in human WSUDLCL2 cells at 1 uM incubated for 48 hrs by qRT-PCR analysis. The assay is classed as functional, cell-based. The gist of the method: as §1
For assay [15], the target named is T1, Protein cereblon/Histone-lysine N-methyltransferase EZH2 (Homo sapiens). Kind of assay: PROTAC activity at CRBN E3 ligase/EZH2 in PRC2 complex in human WSUDLCL2 cells assessed as downregulation of EZH2 expression at 1 uM pretreated with GSK126 for 4 hrs followed by compound addition and measured after 48 hrs by Western blot analysis. The assay is classed as cell-based. The gist of the method: as §2

The target is the same in assay [16]. Kind of assay: PROTAC activity at CRBN E3 ligase/EZH2 in PRC2 complex in human LNCaP cells assessed as induction of SUZ12 degradation by measuring reduction in SUZ12 protein level at 1 uM incubated for 48 hrs by Western blot analysis. The format is cell-based. The gist of the method: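 Cells cultured in DMEM or RPMI 1640 with 10% FBS and 1% penicillin-streptomycin, 37 °C, 5% CO2; exposed to 1 μM compound for 48 h. Lysates run on SDS-PAGE and transferred to nitrocellulose. Blocked 2 h in 5% skim milk, primary antibody overnight at 4 °C, then secondary antibody. Chemiluminescent detection of PRC2 subunits and H3K27me3.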

Assay [17] relates to A549. Kind of assay: Downregulation of CHEK1 mRNA expression in human A549 cells at 10 uM incubated for 48 hrs by qRT-PCR analysis. The assay is classed as functional, cell-based. The method in brief: as §4

Molecules are shown by their SMILES. Active and inactive are the calls of the source. The calls are words filed in the database; no cut-off is given here.

T1 sequence (Q15910 whole entry, looked up): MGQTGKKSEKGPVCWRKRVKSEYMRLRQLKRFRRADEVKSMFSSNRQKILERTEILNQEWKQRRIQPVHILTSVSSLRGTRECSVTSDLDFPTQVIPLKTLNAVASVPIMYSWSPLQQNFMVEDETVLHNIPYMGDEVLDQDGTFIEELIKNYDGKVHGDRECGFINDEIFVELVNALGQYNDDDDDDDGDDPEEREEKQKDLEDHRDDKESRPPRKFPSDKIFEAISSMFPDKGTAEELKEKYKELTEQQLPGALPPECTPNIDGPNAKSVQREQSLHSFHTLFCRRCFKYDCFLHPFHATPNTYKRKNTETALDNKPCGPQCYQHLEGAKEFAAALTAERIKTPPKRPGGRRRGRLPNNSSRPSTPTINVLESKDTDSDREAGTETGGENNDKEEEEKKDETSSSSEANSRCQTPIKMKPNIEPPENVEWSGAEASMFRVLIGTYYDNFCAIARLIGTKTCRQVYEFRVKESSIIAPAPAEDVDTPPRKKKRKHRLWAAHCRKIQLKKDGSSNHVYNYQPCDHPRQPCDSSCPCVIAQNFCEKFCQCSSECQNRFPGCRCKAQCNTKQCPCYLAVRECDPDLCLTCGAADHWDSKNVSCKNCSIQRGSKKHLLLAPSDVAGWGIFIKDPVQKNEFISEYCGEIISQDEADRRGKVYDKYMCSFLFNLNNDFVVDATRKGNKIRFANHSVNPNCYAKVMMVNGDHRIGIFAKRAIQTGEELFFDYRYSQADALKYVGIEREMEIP
T1 sequence (Q96SW2 whole entry, looked up): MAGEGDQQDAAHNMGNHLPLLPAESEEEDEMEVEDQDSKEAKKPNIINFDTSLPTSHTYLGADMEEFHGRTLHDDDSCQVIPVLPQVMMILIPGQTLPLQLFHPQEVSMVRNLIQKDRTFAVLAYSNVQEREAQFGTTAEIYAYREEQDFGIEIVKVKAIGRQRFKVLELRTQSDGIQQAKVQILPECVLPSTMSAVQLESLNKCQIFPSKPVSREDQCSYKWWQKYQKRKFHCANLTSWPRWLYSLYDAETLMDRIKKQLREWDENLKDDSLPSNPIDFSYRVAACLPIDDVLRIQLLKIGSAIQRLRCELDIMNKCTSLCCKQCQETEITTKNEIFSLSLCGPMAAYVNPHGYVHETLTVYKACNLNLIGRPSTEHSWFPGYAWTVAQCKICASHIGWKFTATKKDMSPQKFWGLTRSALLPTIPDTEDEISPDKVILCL
Histone-lysine N-methyltransferase EZH2, sequence (Q15910 whole entry): as the sequence (Q15910 whole entry, looked up) above

For the compound `CCN(c1cc(-c2ccc(CN3CCN(CCCCCCCOc4cccc5c4C(=O)N(C4CCC(=O)NC4=O)C5=O)CC3)cc2)cc(C(=O)NCc2c(C)cc(C)[nH]c2=O)c1C)C1CCOCC1` (stereo not given), the result (with Pfeiffer; in assay [2]; in [3]; in assay [5]; in assay [12]; in [15]) was inactive. The outcome (in assay [1]; in [4]; in the assay with A549 [7]; with MDA-MB-468; in assay [8]; with NCI-H1299) was Active. The outcome (in the assay with WSUDLCL2 [14]; in assay [16]; in the assay on A549 [17]) was Active. Further, the figures for the Activity entry in assay [6], in [9] and in assay [10] were “Dose-Dependent Effect”, “Dose-Dependent Effect” and 81%, respectively. For the same compound, the inhibition result in the assay with WSUDLCL2 [11] is “Dose-Dependent Effect”. The same compound yielded an IC50 in assay [13] of 2.7 nM.

Broadly, the IC50 is the concentration at which inhibition is half-maximal. A high value points to weaker potency in that assay.
